Screening data as filed in PubChem.
eIF4H FP inh: inhibitors of RNA binding by human eIF4H. eIF4H fluorescence polarization binding assay. inhibition, % at 35 µM. 0.94% of 290,000 active;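 note: calls also rest on retests at 20 µM and on dose response follow-up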
MLLE-PAM2 inh: inhibitors of microRNA-mediated deadenylation, human PABP1 MLLE binding. P11940. GST-MLLE / FITC-PAM2 fluorescence polarization. inhibition, % at 20 µM. 0.36% of 360,000 active; in the data active = inhibition above about 35%, passing the limit was not always enough;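 note: plate controls were DMSO wells with GST-MLLE for no effect and wells lacking GST-MLLE protein for full effect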
DNA FID counter-1: fluorescent intercalator displacement, NS3 helicase counter-screen. DNA fluorescent intercalator displacement, fluorescence. inhibition, % at 7.9 µM. AID 1845. 0.17% of 290,000 active; in the data active = inhibition above about 37%;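 note: 0% = vehicle and 100% = reference compound; higher means more ethidium bromide displaced from hairpin DNA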
HCV core dimer: blocks dimerization of HCV core protein. TR-FRET GST/Flag-core106 dimerization, 1536-well. inhibition, % at 5 µM. 0.33% of 300,000 active. AID 1899;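 active = inhibition above the mean of all tested compounds plus 3 SD, set per screening campaign, cut at about 45% in these data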
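Material: GST/Flag-tagged HCV core106 proteins. Incubation: 4 h, 22.5 °C incubation. Read-out basis: inhibition (%) from 671 over 617 nm ratio. Measured by: TR-FRET, excitation 340 nm, emission 617 and 671 nm.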
PABP FP inh: blocks human PABP binding to poly(A) RNA. P11940. fluorescence polarization. inhibition, % at 35 µM. 1% of 290,000 active. AID 2014;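 note: calls also rest on retests at 20 µM and on dose response follow-up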
NS3 helicase inh: HCV NS3 helicase inhibition. 0.56% of 290,000 active. NS3 helicase DNA unwinding, Cy5 molecular beacon fluorescence. inhibition, % at 10.9 µM;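 active = inhibition above the mean of all tested compounds plus 3 SD, set per campaign, cut at about 35% in these data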;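 note: 0% = DMSO wells and 100% = thioflavine S control wells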
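Control set: DMSO versus 110 µM thioflavine S; Material: NS3 helicase fragment of HCV; Measured by: Cy5 fluorescence at 0 and 60 min, beacon hairpin quenching; Read-out basis: percent inhibition from t60/t0 fluorescence ratio; Times: reaction time 60 min, 25 °C; Repeats: single replicate; Compound dosing: single dose, 10.9 µM nominal final, DMSO 0.8% final.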
NS3 hel confirm: confirmation of Hepatitis C virus NS3 helicase inhibitors | 31% of 1,600 active | inhibition, % at 10.9 µM | shares compounds with NS3 helicase inh | AID 1943 | NS3 helicase DNA unwinding, Cy5 molecular beacon fluorescence;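 active = inhibition above the mean of all tested compounds plus 3 SD, cutoff set per campaign, cut at about 36% in these data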
DNA FID counter-2: counter-screen for HCV NS3 helicase inhibitors: DNA intercalator displacement; 4% of 1,600 active; shares compounds with NS3 helicase inh; inhibition, % at 7.9 µM; DNA fluorescent intercalator displacement, fluorescence; in the data active = inhibition above about 37%;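 note: 0% = vehicle and 100% = reference compound; higher means more displacement of ethidium bromide from the DNA hairpin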
FID counter DR: DNA intercalator displacement in dose response. shares compounds with NS3 helicase inh. fluorescent intercalator displacement from DNA, fluorescence. IC50, µM. 120 tested, under 10 active. AID 2172
Starred values were filed as active, the others as inactive; ? = inconclusive; / = no result shown. Compounds with a hit are over-represented: about 2% of the library has one in this group of screens. Unless noted, the rule behind the calls is not given here.

SMILES	eIF4H FP inh	MLLE-PAM2 inh	DNA FID counter-1	HCV core dimer	PABP FP inh	NS3 helicase inh	NS3 hel confirm	DNA FID counter-2	others
CCN(CC)c1ccc(C=Nc2ccc(N(C)C)cc2)c(O)c1	-5.1	-118.8	-2.7	-25.6	-11.8	36.8*	3.2	5.0
COc1ccccc1CCNC(=O)CNC(=O)Cc1cccc2ccccc12	-6.0	9.1	-30.1	1.5	-2.8	-2.8	/	/
Cc1ccc(N=C2C(=O)Nc3ccccc32)cc1	-9.2	-4.2	-4.4	10.6	-15.7	-5.0	/	/
O=C(C1=C(O)C(=O)N(CC2CCCO2)C1c1ccc(Cl)cc1Cl)c1ccco1 (stereo unspecified)	-16.2	2.4	-44.1	-1.4	26.7	67.6*	-3.0	-21.1
Cc1ccc(NC(=O)C2=C(c3ccccc3)S(=O)(=O)CCS2(=O)=O)cc1	1.2	22.4	0.7	21.6	4.0	38.3*	58.8*	27.0	FID counter DR=>79.4
Cn1nnc(NC(=O)/C=C/c2ccco2)n1	8.8	1.7	-0.2	-0.2	23.3	0.6	/	/
COc1ccc(C(=O)NC2CCc3ccccc32)cc1OC1CCN(C(C)C)CC1 (stereo unspecified)	1.0	-5.2	7.8	6.8	16.0	2.6	/	/
NNc1nc2sc3c(c2c(=O)n1Cc1ccccc1)CCC3	64.3*	-54.3	-10.7	20.3	14.6*	43.6*	10.1	-16.3
O=C(N/N=C/c1cc(Br)c(Br)o1)c1ccc2c(c1)OCCO2	75.6*	-52.3	-0.7	8.5	53.7*	36.8*	0.9	3.6
CN1CCN(CC(=O)N(C)c2nc(-c3ccccc3)cs2)CC1	1.0	-0.9	16.3	-11.5	-10.7	49.3*	-2.0	21.8
CCOC(=O)c1nc(Nc2ccccc2)c2ccccc2n1	-6.3	0.2	-13.0	2.7	-8.0	19.7	/	/
O=C(/C=C/c1ccco1)N(Cc1ccc(Cl)cc1)C1CCS(=O)(=O)C1 (stereo unspecified)	-1.9	-15.5	-24.3	5.0	6.2	42.1*	0.3	-23.2
Cc1ccc(C(=O)C2=C(O)C(=O)N(Cc3ccco3)C2c2ccc(N(C)C)cc2)o1 (stereo unspecified)	10.1	4.0	-45.3	-3.7	48.8	97.8*	8.2	-6.0
CCCn1c(C(O)c2cccc(OC)c2)nc2ccccc21 (stereo unspecified)	-1.5	2.4	-17.9	/	4.6	41.9*	-15.8	0.1
O=C1CC(NCc2ccc3c(c2)OCO3)C(=O)N1CCc1ccccc1 (stereo unspecified)	-4.0	-4.7	27.0	-2.7	-5.2	54.1*	-12.6	-18.3
Cc1nnc(SCC2=C(C(=O)O)N3C(=O)C(NC(=O)Cn4nc(C(F)F)c(Cl)c4C)C3SC2)s1 (stereo unspecified)	19.2	12.4	-25.5	-1.9	-3.4	44.9*	38.0*	-22.0
COc1ccc(CN(C(=O)Cc2c[nH]c3ccccc23)C(C(=O)NC2CCCCC2)c2ccc(C)o2)cc1 (stereo unspecified)	-5.0	-3.7	89.0*	10.4	3.3	65.4*	11.0	-22.4
O=C(O)c1ccc(N/N=C/c2ccc(-c3ccc(Cl)cc3Cl)o2)cc1	76.3	-4.8	-15.2	15.4	10.6*	36.3*	52.6*	17.3
CC(=O)C1=C(O)C(=O)N(c2ccc(Br)cc2)C1c1cccc(F)c1 (stereo unspecified)	7.8	-8.2	-29.4	1.1	10.8	36.9*	31.4	3.9
O=C(O)CN1C(=O)/C(=C\c2ccccc2OCc2ccc(Cl)cc2)SC1=S	3.8	23.2	15.5	15.2	23.7	42.6*	69.9*	32.6
COc1ccc2[nH]c(C(=O)NCc3ccccc3)c(C)c2c1	-2.2	-1.3	-13.3	-4.2	-14.7	-1.4	/	/
O=C1C(=Cc2ccc(Br)o2)C(=O)c2ccccc21	89.4*	23.0	-14.3	9.5	6.4*	45.2*	85.1*	27.7
N#Cc1c(N)n(-c2ccc(N)cc2)c2nc3ccccc3nc12	-1.2	11.3	-1.9	2.4	6.6	-3.3	/	/
Cc1cccc(C)c1C(O)c1ncc(-c2ccccc2Cl)[nH]1 (stereo unspecified)	/	6.4	/	/	/	/	/	/
Cc1c(C=Nc2ccc(S(=O)(=O)N(C)C)cc2)c(O)[nH]c(=O)c1C#N	/	5.3	/	-7.2	/	/	/	/
SMILES	eIF4H FP inh	MLLE-PAM2 inh	DNA FID counter-1	HCV core dimer	PABP FP inh	NS3 helicase inh	NS3 hel confirm	DNA FID counter-2	others
COc1cccc2cc(-c3cc(=O)oc4cc(C)c(OCC(C)=O)cc34)oc12	-2.5	-3.2	-6.7	-5.4	8.7	23.7	/	/
N#CCSc1ncnc2sc3c(c12)CCC3	6.9	-21.4	-3.4	12.5	19.8	0.6	/	/
CC(=O)N1CCc2[nH]c3ccccc3c2C1	-6.9	-14.5	-4.6	3.4	-6.3	0.3	/	/
O=C(/C=C/c1ccco1)Nc1sc2c(c1C(=O)O)CCC2	41.0	18.1	-7.3	-6.0	36.4	47.1*	18.9	19.2
O=C(N/N=C/c1cc(Br)ccc1O)c1cccc(N2CCCC2=O)c1	10.1	0.0	-5.0	-4.8	1.2	26.1	/	/
Cc1[nH]c(C)c(S(=O)(=O)N2CCCCC2C)c1C(=O)N1CCCC1 (stereo unspecified)	-14.2	-9.0	-10.2	-11.0	5.7	4.9	/	/
O=C(O)c1ccc(Cl)c2c1C1C=CCC1C(c1ccccn1)N2 (stereo unspecified)	99.7*	/	-18.1	11.1	81.2*	62.6*	75.2*	6.8
COCCN(C(=O)COC(=O)C(c1ccccc1)c1ccccc1)c1c(N)n(Cc2ccccc2)c(=O)[nH]c1=O	/	-6.0	/	3.7	/	/	/	/
O=C(NCC1CCCO1)c1sc(=S)n2c1[nH]c(=O)c1ccc(C(=O)N3CCCCC3)cc12 (stereo unspecified)	9.3	-0.6	16.9	-7.0	38.1	26.2	/	/
Cc1c(Cl)cccc1NC(=O)CC1Oc2ccccc2NC1=O (stereo unspecified)	2.4	-7.6	-11.3	1.0	14.7	-10.0	/	/
CCOc1ccccc1N1CCN(c2nc(N)c(C#N)c(CC#N)c2C#N)CC1	29.6	-112.7	-22.8	11.1	47.7	36.1*	-17.6	-10.3
Oc1ccc(/C=N/Nc2ccnc3cc(Cl)ccc23)c(O)c1O	66.9*	-61.5	-18.8	-16.4	18.9	40.2*	6.7	44.9*
COc1ccc(C2c3ccc4ccccc4c3Oc3ncn(CCN(C)C)c(=N)c32)cc1 (stereo unspecified)	0.9	-4.5	21.8	-4.7	-0.1	-53.7	/	/
O=C(NC1CCCCCC1)C1CCCN(c2ncccn2)C1 (stereo unspecified)	-7.2	4.7	-20.7	-2.6	0.6	-19.0	/	/
